Results on five compounds are retold here after PMC9623456 (RSC Advances, 2022).

Data set [1] concerns mouse embryo cell lines 3T3-L1. As to the kind of experiment: MTT assay. In kind it is cell-based. As to conditions: for IC50: Mus musculus, 3T3-L1, read-out: 3T3-L1 IC50. In outline: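 MTT metabolic-activity assay in mouse embryo 3T3-L1 cells exposed to a range of test-compound concentrations. Percent viability was calculated by formula and plotted against concentration in μg ml−1. IC50 was taken from the dose–response curve as the concentration giving 50% growth suppression.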
On the technique in general: Formazan colour is commonly taken as a measure of viable cells.

The next data set deals with 3T3-L1 cells. As to the kind of experiment: Scratch wound assay. As to conditions: 3T3-L1, 24 hours. In kind it is cell-based, mouse. In outline:
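Scratch assay: 3T3-L1 cells were grown to confluence, then wounded with a pipette tip and treated with test compounds. Wound width was measured at the time of scratching and again after 24 h.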

The subject of the next data set is diabetic rats. As to the kind of experiment: Full thickness excision wound model in STZ-nicotinamide diabetic rats. The format is in vivo, Wistar male albino rats.
The next data set concerns mice. As to the kind of experiment: Acute oral toxicity study. The format is in vivo. In outline: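 OECD 420 fixed-dose procedure in mice. Animals were dosed orally in stepwise groups at fixed doses of 5, 50, 300 and 2000 mg kg−1. Further groups received higher or lower fixed doses depending on the presence or absence of toxicity or death. Read-outs were clinical signs of toxicity and mortality.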

For data set [2], the target named is HIF-1α prolyl hydroxylase-2 (PHD2). As to conditions: PHD2 inhibition; cited from earlier work.
The conditions of data set [3]: Phase 2 trial; cited from earlier work.

Converted amounts (≈) assume the structure as drawn.

Turning to `c1ccc(-c2cc(-c3ccccc3)n(CN(c3ccccc3)c3ccccc3)n2)cc1` [CDPA, N-[(3,5-diphenylpyrazol-1-yl)methyl] -N-phenylaniline], the IC50 (in general, the point on the concentration scale where inhibition reaches its midpoint) in data set [1] is 132 µg/mL (≈ 328 µM).
As for `c1ccc(-c2cc(-c3ccccc3)n(Cn3cccn3)n2)cc1` [CP, 3,5-Diphenyl-1-(pyrazole-1-ylmethyl) pyrazole], the concentration for half-maximal inhibition (IC50) in data set [1] was found to be 111 µg/mL (≈ 371 µM). Further, in the data set with 3T3-L1 cells, the “Activity compared to the positive control hyaluronic acid” value is “comparable activity”.
As to `c1ccc(-c2cc(-c3ccccc3)n(Cn3ccnc3)n2)cc1` [CI, 1-(Imidazol-1-ylmethyl) −3,5-diphenylpyrazole], the IC50 in data set [1] amounted to 107 µg/mL (≈ 355 µM). For the same compound, the “Wound contraction (%)” value in the data set with diabetic rats (High dose 150 mg kg^−1, oral, Day 3) stood at 24.5 ± 0.48 %; with diabetic rats (High dose 150 mg kg^−1, oral, Day 7), 31.25 ± 0.39 %; with diabetic rats (High dose 150 mg kg^−1, oral, Day 11), 64.00 ± 0.44 %; with diabetic rats (Low dose 75 mg kg^−1, oral, Day 3), 18.25 ± 0.55 %; in the data set on diabetic rats (Low dose 75 mg kg^−1, oral, Day 7), 24.50 ± 0.30 %; in the data set with diabetic rats (Low dose 75 mg kg^−1, oral, Day 11), 41.5 ± 0.43 %. Moreover, the “Wound contraction (%)” value in the data set on diabetic rats (Low dose 75 mg kg^−1, oral, Day 15) is reported as 55.77 ± 0.42 %. For the same compound, the “Wound healing in rats” value with diabetic rats (oral, diabetic rats) is “improved wound healing”. For the same compound, the “Acute oral toxicity outcome” value in the data set on mice (oral, 2000 mg kg^−1) was “died”; in the data set on mice (oral, 5, 50, and 300 mg kg^−1), “no adverse effects or fatality”. The “Activity compared to the positive control hyaluronic acid” value with 3T3-L1 cells is “comparable activity”.
Consider Hyaluronic acid [reference compound], for which the “3T3-L1 IC50” value in data set [1] (MTT assay, 3T3-L1) stood at 112.59 µg/mL.
With `O=C(O)CNC(=O)c1nc(Cl)c2ccccc2c1O` [FG-2216], in data set [2], the IC50 is 3.9 µM. Besides, in data set [3], the Fatal outcome is listed as “one patient died of hepatic necrosis” and the “Liver enzyme test results” value is given as “aberrant liver enzyme test results”.
